Results: article PMC6503841 (Nature chemical biology, 2018)
Where a SMILES comes first, the peptide text is derived from it. Where no end group is shown, it is not given here. The star is where a group is joined. Oxazole(5-CO) = O=C(c1cnco1)*; Crotonyl(E) = C/C=C/C(=O)*; 2Furoyl = O=C(c1ccco1)*; Cbz = O=C(OCc1ccccc1)*

Columns and labels:
[1] = target: ENL YEATS domain, ENL (1–138) (human) (UniProt Q03111); assay: cross-linking
ENL YEATS = target: T1, ENL YEATS (Homo sapiens, UniProt Q03111); assay: competitive photo-cross-linking assay, ENL YEATS; type: binding; conditions: comparing with AF9 YEATS
T1 sequence (Q03111 1-138): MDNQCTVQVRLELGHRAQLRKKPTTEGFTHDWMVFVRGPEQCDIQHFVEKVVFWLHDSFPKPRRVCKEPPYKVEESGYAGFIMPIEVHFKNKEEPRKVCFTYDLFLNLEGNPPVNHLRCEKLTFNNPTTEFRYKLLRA

[2] = tested on: YEATS domains of YEATS2 and GAS41; assay: competitive photo-cross-linking assay, YEATS2 and GAS41 YEATS domains; type: binding, human; conditions: AF9 and ENL versus YEATS2 and GAS41; result in words
endogenous AF9 [3] = target: T2, endogenous AF9 (Homo sapiens, UniProt P42568); assay: competitive photo-cross-linking pull-down in nuclear extracts, AF9; type: binding
T2 sequence (P42568 1-568): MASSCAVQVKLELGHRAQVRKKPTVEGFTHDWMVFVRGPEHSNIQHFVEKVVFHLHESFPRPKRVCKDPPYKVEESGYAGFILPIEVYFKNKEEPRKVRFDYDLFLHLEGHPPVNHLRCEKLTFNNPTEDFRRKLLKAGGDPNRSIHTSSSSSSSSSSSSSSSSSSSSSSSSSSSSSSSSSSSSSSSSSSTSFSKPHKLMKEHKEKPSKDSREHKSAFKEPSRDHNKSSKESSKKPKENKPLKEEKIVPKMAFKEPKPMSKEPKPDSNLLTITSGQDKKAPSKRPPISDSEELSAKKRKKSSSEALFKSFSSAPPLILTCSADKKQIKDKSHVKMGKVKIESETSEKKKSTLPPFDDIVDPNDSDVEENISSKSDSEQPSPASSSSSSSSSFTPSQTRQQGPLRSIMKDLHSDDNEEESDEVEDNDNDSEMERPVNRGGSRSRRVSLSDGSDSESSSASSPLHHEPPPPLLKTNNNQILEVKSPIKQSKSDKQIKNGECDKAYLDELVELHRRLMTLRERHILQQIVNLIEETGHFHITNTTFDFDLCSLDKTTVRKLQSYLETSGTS

endogenous ENL = target: T3, endogenous ENL (Homo sapiens, UniProt Q03111); assay: competitive photo-cross-linking pull-down in nuclear extracts, ENL; type: binding
T3 sequence (Q03111 1-559): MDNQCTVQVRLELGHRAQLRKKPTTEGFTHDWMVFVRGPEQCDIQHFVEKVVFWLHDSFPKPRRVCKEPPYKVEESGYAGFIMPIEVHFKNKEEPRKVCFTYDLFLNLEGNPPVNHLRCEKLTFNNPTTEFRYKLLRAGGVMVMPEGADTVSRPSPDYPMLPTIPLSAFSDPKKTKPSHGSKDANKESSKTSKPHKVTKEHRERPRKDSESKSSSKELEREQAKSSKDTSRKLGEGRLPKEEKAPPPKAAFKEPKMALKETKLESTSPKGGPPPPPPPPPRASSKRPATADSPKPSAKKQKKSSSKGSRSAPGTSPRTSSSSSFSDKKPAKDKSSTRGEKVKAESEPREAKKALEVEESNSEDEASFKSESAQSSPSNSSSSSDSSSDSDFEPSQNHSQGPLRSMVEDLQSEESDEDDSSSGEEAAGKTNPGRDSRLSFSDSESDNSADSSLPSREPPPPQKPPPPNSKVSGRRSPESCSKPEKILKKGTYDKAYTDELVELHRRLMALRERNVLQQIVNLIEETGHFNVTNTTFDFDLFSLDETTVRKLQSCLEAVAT

[4] = tested on: ENL at HOXA10, MYB, MYC and MEIS1 in MOLM-13 cells; assay: ChIP-qPCR of ENL at target genes; type: cell-based, human; conditions: MOLM-13 (Flag-ENL) cells, 50 μM, 24 hours
Summary of the method: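 MOLM-13 (Flag-ENL) cells (about 20 million) were treated with or without 50 μM test compound for 24 h, cross-linked with formaldehyde for 10 min at room temperature and quenched with glycine. Chromatin was sonicated to 600–800 bp. 50 μg chromatin (5 μg input) was immunoprecipitated overnight at 4 °C with anti-FLAG M2 magnetic beads, washed, eluted and reverse cross-linked. DNA was measured by qPCR as percentage of input, n = 4 (HOXA10) or 3 (others).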

AF9 YEATS [5] = target: T4, AF9 YEATS (Homo sapiens, UniProt P42568); assay: competitive photo-cross-linking assay; type: binding; conditions: compared with ENL YEATS
T4 sequence (P42568 1-138): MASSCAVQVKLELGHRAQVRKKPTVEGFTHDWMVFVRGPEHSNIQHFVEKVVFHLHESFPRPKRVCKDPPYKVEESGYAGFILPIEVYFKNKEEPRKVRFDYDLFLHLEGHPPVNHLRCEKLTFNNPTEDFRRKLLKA

endogenous AF9 [6] = target: T2, endogenous AF9; assay: cellular thermal shift assay; type: cell-based; conditions: MOLM-13, MV4;11, HEL cells, 50 μM, 12 h
Summary of the method: (§1)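 CETSA: MOLM-13 (Flag-ENL), MV4;11 or HEL cells were incubated with 50 μM test compound for 12 h, washed with PBS and resuspended in PBS with protease inhibitors (~3 million cells/100 μl). Aliquots were heated at indicated temperatures for 3 min, then held at room temperature for 3 min. Cells were lysed by two liquid-nitrogen freeze-thaw cycles and spun at 20,000×g for 20 min at 4 °C. Soluble supernatant was immunoblotted.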

MOLM-13 cells = assay: RT-qPCR of mRNA levels in MOLM-13 cells; type: cell-based, human
ENL = target: T5, ENL (Homo sapiens, UniProt Q03111); assay: cellular thermal shift assay; type: cell-based; conditions: MOLM-13, MV4;11, HEL cells, 50 μM, 12 h; 55 °C, 57 °C, and 59 °C
T5 sequence (Q03111 1-559): T3 sequence (Q03111 1-559)
Summary of the method: as §1

AF9 YEATS [7] = target: T4, AF9 YEATS; assay: isothermal titration calorimetry; type: binding; conditions: ITC Kd versus the crotonyl group (H3K9cr)
[8] = target: T6, AF9 YEATS domain, AF9 (1–138) (human, UniProt P42568 1-138); assay: cross-linking
T6 sequence (looked up): T4 sequence (P42568 1-138)

[9] = target: T6, AF9 YEATS domain, AF9 (1–138); assay: ITC
[10] = target: T7, ENL YEATS domain, ENL (1–138) (human, UniProt Q03111 1-138); assay: cross-linking
T7 sequence (looked up): T1 sequence (Q03111 1-138)

[11] = nuclear extracts of HeLa S3 and MOLM-13 (Flag-ENL), result in words

Molecule: XL-13l (dipeptide with only the RK signature motif, 5-oxazolecarbonyl at K27)
- IC50 [1]: 3300 nM

Molecule: C[C@H](NC(=O)[C@@H](NC(=O)[C@H](CCC(N)=O)NC(=O)OCc1ccccc1)[C@@H](C)O)C(=O)N[C@@H](CCCNC(=N)N)C(=O)N[C@@H](CCCCNC(=O)c1ccco1)C(N)=O [XL-07i]
- lower potency against ENL YEATS (ENL YEATS): 5 fold
- selectivity among YEATS domains [2]: more selective toward the YEATS domains of AF9 and ENL over YEATS2 and GAS41

Molecule: C[C@H](NC(=O)OCc1ccccc1)C(=O)N[C@@H](CCCNC(=N)N)C(=O)N[C@@H](CCCCNC(=O)c1cnco1)C(N)=O [XL-13m]
- enrichment of AF9 (endogenous AF9 [3]; [11]): little effects
- inhibition at 2 µM (endogenous AF9 [3]; read-out: inhibition of enrichment of AF9): ~3%
- photo-H3K9cr-induced enrichment of ENL (endogenous ENL; [11]): significantly inhibited
- inhibition at 2 µM (endogenous ENL; read-out: inhibition of photo-H3K9cr-induced enrichment of endogenous ENL): ~50%
- abundance of ENL at HOXA10, MYB, MYC and MEIS1 [4]: decreases in the abundance of ENL
- weaker inhibition against AF9 YEATS (AF9 YEATS [5]): 4.5 fold
- thermal stability of endogenous AF9 (endogenous AF9 [6]): almost no differences
- transcription levels of HOXA10, MYB, MYC and MEIS1 (MOLM-13 cells; MOLM-13 (Flag-ENL) cells, 50 μM, 24 hours): significant loss in the transcription levels
- transcription suppression of MYC and HOXA9 (MOLM-13 cells; co-treatment of XL-13m (50 μM) and EPZ-5676 (500 nM), 72 hours): enhanced effect on the transcription suppression
- thermal stability of ENL (soluble protein) (ENL): higher abundance of soluble ENL proteins

Molecule: C[C@H](NC(=O)[C@@H](NC(=O)[C@H](CCC(N)=O)NC(=O)[C@@H](N)CCCCN)[C@@H](C)O)C(=O)N[C@@H](CCCNC(=N)N)C(=O)N[C@@H](CCCCNC(=O)c1cnco1)C(=O)N[C@@H](CO)C(=O)N[C@H](C(=O)NCC(=O)NCC(N)=O)[C@@H](C)O [XL-13] (H-KQTARK(Oxazole(5-CO))STGG-NH2; N-terminus and C-terminus assumed)
- binding enhancement (AF9 YEATS [7]): 14.7 fold

Molecule: C[C@H](NC(=O)OCc1ccccc1)C(=O)N[C@@H](C)C(=O)N[C@@H](CCCNC(=N)N)C(=O)N[C@@H](CCCCNC(=O)c1cnco1)C(N)=O [XL-13n] (Cbz-AARK(Oxazole(5-CO))-NH2)
- weaker inhibition against AF9 YEATS (AF9 YEATS [5]): 6.1 fold

Molecule: C[C@H](NC(=O)[C@@H](NC(=O)[C@H](CCC(N)=O)NC(=O)[C@@H](N)CCCCN)[C@@H](C)O)C(=O)N[C@@H](CCCNC(=N)N)C(=O)N[C@@H](CCCCNC(=O)c1ccco1)C(=O)N[C@@H](CO)C(=O)N[C@H](C(=O)NCC(=O)NCC(N)=O)[C@@H](C)O [XL-07] (H-KQTARK(2Furoyl)STGG-NH2; N-terminus and C-terminus assumed)
- binding enhancement (AF9 YEATS [7]): 4.5 fold

Molecule: QTARK(2Furoyl) [XL-07h (pentapeptide with the QTARK sequence)]
- IC50 [8]: 4500 nM

Molecule: Cbz-QTARK(Oxazole(5-CO)) [XL-13a (XL-07i with the 2-furancarbonyl group replaced by a 5-oxazolecarbonyl group)]
- Kd [9]: 130 nM
- fold lower potency than against AF9 YEATS [10]: 2.9 fold
- IC50 [8]: 240 nM

Molecule: KQTARK(Crotonyl(E))STGG (peptide, UniProt P68431 5-14, looked up) [H3K9cr peptide (histone H3 residues 4–13, Lys 9 crotonylated)]
- Kd [9]: 14700 nM
- IC50 [8]: 6000 nM

Molecule: Cbz-QTARK(2Furoyl)
- Kd [9]: 330 nM
- fold lower potency than against AF9 YEATS [10]: 5 fold
- IC50 [8]: 260 nM
